The source made the active and inactive calls. The calls are words filed in the database; no cut-off is given here.
How the values were obtained:
Format in all cases: functional
[1] = test system: Saccharomyces cerevisiae; experiment: Antifungal activity against Saccharomyces cerevisiae MTCC 1344 assessed as zone of inhibition at 14.8 uM incubated for 2 days by cross streak plate method; conditions: MTCC 1344, 48 h, time 2 day, read-out: IZ
Summary of the method: (§1)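 Fungal strain (A. niger MTCC 404 or S. cerevisiae MTCC 1344) was incubated with the compound for 2 days at 37 °C. Growth inhibition was then assessed by the cross streak plate method.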

[2] = test system: Saccharomyces cerevisiae; experiment: Antifungal activity against Saccharomyces cerevisiae MTCC 1344 assessed as zone of inhibition at 29.7 uM incubated for 2 days by cross streak plate method; conditions: MTCC 1344, 48 h, time 2 day, read-out: IZ; summary of the method: as §1
[3] = test system: Staphylococcus aureus; experiment: Antibacterial activity against Staphylococcus aureus MTCC 96 assessed as bacterial growth inhibition by microdilution method
Summary of the method: (§2)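 Broth microdilution against Gram-positive and Gram-negative strains. The endpoint is the minimal inhibitory concentration, in µg/ml.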

[4] = test system: Aspergillus niger; experiment: Antifungal activity against Aspergillus niger MTCC 404 assessed as zone of inhibition at 29.7 uM incubated for 2 days by cross streak plate method; conditions: MTCC 404, 48 h, time 2 day, read-out: IZ; summary of the method: as §1
[5] = test system: Saccharomyces cerevisiae; experiment: Antifungal activity against Saccharomyces cerevisiae MTCC 1344 assessed as zone of inhibition at 22.2 uM incubated for 2 days by cross streak plate method; conditions: MTCC 1344, 48 h, time 2 day, read-out: IZ; summary of the method: as §1
[6] = Antioxidant activity assessed as DPPH radical scavenging activity
[7] = test system: Aspergillus niger; experiment: Antifungal activity against Aspergillus niger MTCC 404 assessed as zone of inhibition at 14.8 uM incubated for 2 days by cross streak plate method; conditions: MTCC 404, 48 h, time 2 day, read-out: IZ; summary of the method: as §1
[8] = test system: Bacillus subtilis; experiment: Antibacterial activity against Bacillus subtilis MTCC 441 assessed as bacterial growth inhibition by microdilution method; summary of the method: as §2
[9] = test system: Escherichia coli; experiment: Antibacterial activity against Escherichia coli MTCC 443 assessed as bacterial growth inhibition by microdilution method; summary of the method: as §2
[10] = test system: Aspergillus niger; experiment: Antifungal activity against Aspergillus niger MTCC 404 assessed as zone of inhibition at 22.2 uM incubated for 2 days by cross streak plate method; conditions: MTCC 404, 48 h, time 2 day, read-out: IZ; summary of the method: as §1
[11] = test system: Pseudomonas aeruginosa; experiment: Antibacterial activity against Pseudomonas aeruginosa MTCC 424 assessed as bacterial growth inhibition by microdilution method; summary of the method: as §2
[12] = test system: Saccharomyces cerevisiae; experiment: Antifungal activity against Saccharomyces cerevisiae MTCC 1344 assessed as zone of inhibition at 27.5 uM incubated for 2 days by cross streak plate method; conditions: MTCC 1344, 48 h, time 2 day, read-out: IZ; summary of the method: as §1
[13] = test system: Aspergillus niger; experiment: Antifungal activity against Aspergillus niger MTCC 404 assessed as zone of inhibition at 18.3 uM incubated for 2 days by cross streak plate method; conditions: MTCC 404, 48 h, time 2 day, read-out: IZ; summary of the method: as §1
[14] = test system: Saccharomyces cerevisiae; experiment: Antifungal activity against Saccharomyces cerevisiae MTCC 1344 assessed as zone of inhibition at 18.3 uM incubated for 2 days by cross streak plate method; conditions: MTCC 1344, 48 h, time 2 day, read-out: IZ; summary of the method: as §1
[15] = test system: Saccharomyces cerevisiae; experiment: Antifungal activity against Saccharomyces cerevisiae MTCC 1344 assessed as zone of inhibition at 36.6 uM incubated for 2 days by cross streak plate method; conditions: MTCC 1344, 48 h, time 2 day, read-out: IZ
Summary of the method: (§3)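 S. cerevisiae MTCC 1344 cultures were incubated for 2 days at 37 °C and then tested by the cross streak plate method.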

[16] = test system: Aspergillus niger; experiment: Antifungal activity against Aspergillus niger MTCC 404 assessed as zone of inhibition at 27.5 uM incubated for 2 days by cross streak plate method; conditions: MTCC 404, 48 h, time 2 day, read-out: IZ; summary of the method: as §1
[17] = test system: Aspergillus niger; experiment: Antifungal activity against Aspergillus niger MTCC 404 assessed as zone of inhibition at 36.6 uM incubated for 2 days by cross streak plate method; conditions: MTCC 404, 48 h, time 2 day, read-out: IZ; summary of the method: as §1
[18] = test system: Aspergillus niger; experiment: Antifungal activity against Aspergillus niger MTCC 404 assessed as zone of inhibition at 25.2 uM incubated for 2 days by cross streak plate method; conditions: MTCC 404, 48 h, time 2 day, read-out: IZ; summary of the method: as §1
[19] = test system: Saccharomyces cerevisiae; experiment: Antifungal activity against Saccharomyces cerevisiae MTCC 1344 assessed as zone of inhibition at 16.8 uM incubated for 2 days by cross streak plate method; conditions: MTCC 1344, 48 h, time 2 day, read-out: IZ; summary of the method: as §1
[20] = test system: Aspergillus niger; experiment: Antifungal activity against Aspergillus niger MTCC 404 assessed as zone of inhibition at 16.8 uM incubated for 2 days by cross streak plate method; conditions: MTCC 404, 48 h, time 2 day, read-out: IZ; summary of the method: as §1
[21] = test system: Saccharomyces cerevisiae; experiment: Antifungal activity against Saccharomyces cerevisiae MTCC 1344 assessed as zone of inhibition at 25.2 uM incubated for 2 days by cross streak plate method; conditions: MTCC 1344, 48 h, time 2 day, read-out: IZ; summary of the method: as §1
[22] = test system: Aspergillus niger; experiment: Antifungal activity against Aspergillus niger MTCC 404 assessed as zone of inhibition at 33.7 uM incubated for 2 days by cross streak plate method; conditions: MTCC 404, 48 h, time 2 day, read-out: IZ; summary of the method: as §1
[23] = test system: Saccharomyces cerevisiae; experiment: Antifungal activity against Saccharomyces cerevisiae MTCC 1344 assessed as zone of inhibition at 33.7 uM incubated for 2 days by cross streak plate method; conditions: MTCC 1344, 48 h, time 2 day, read-out: IZ; summary of the method: as §3
[24] = test system: Saccharomyces cerevisiae; experiment: Antifungal activity against Saccharomyces cerevisiae MTCC 1344 assessed as zone of inhibition at 15.9 uM incubated for 2 days by cross streak plate method; conditions: MTCC 1344, 48 h, time 2 day, read-out: IZ; summary of the method: as §1
[25] = test system: Aspergillus niger; experiment: Antifungal activity against Aspergillus niger MTCC 404 assessed as zone of inhibition at 31.8 uM incubated for 2 days by cross streak plate method; conditions: MTCC 404, 48 h, time 2 day, read-out: IZ; summary of the method: as §1
[26] = test system: Saccharomyces cerevisiae; experiment: Antifungal activity against Saccharomyces cerevisiae MTCC 1344 assessed as zone of inhibition at 23.9 uM incubated for 2 days by cross streak plate method; conditions: MTCC 1344, 48 h, time 2 day, read-out: IZ; summary of the method: as §1
[27] = test system: Aspergillus niger; experiment: Antifungal activity against Aspergillus niger MTCC 404 assessed as zone of inhibition at 15.9 uM incubated for 2 days by cross streak plate method; conditions: MTCC 404, 48 h, time 2 day, read-out: IZ; summary of the method: as §1
[28] = test system: Saccharomyces cerevisiae; experiment: Antifungal activity against Saccharomyces cerevisiae MTCC 1344 assessed as zone of inhibition at 31.8 uM incubated for 2 days by cross streak plate method; conditions: MTCC 1344, 48 h, time 2 day, read-out: IZ; summary of the method: as §1
[29] = test system: Aspergillus niger; experiment: Antifungal activity against Aspergillus niger MTCC 404 assessed as zone of inhibition at 23.9 uM incubated for 2 days by cross streak plate method; conditions: MTCC 404, 48 h, time 2 day, read-out: IZ; summary of the method: as §1

SMILES	MIC [3]	Activity [6]	MIC [8]	MIC [9]	MIC [11]	zone of inhibition at 27.5 µM [12]	zone of inhibition at 18.3 µM [13]	zone of inhibition at 18.3 µM [14]	zone of inhibition at 36.6 µM [15]	zone of inhibition at 27.5 µM [16]	zone of inhibition at 36.6 µM [17]	zone of inhibition at 15.9 µM [24]	zone of inhibition at 31.8 µM [25]	zone of inhibition at 23.9 µM [26]	zone of inhibition at 15.9 µM [27]	zone of inhibition at 31.8 µM [28]	zone of inhibition at 23.9 µM [29]	also measured
O=C(CSc1nnc(-c2ccccc2OCc2cn(-c3ccc(Cl)cc3)nn2)n1Cc1ccccc1)c1ccc(Br)cc1	8.5 µg/mL	inactive	4.4 µg/mL	9 µg/mL	8.1 µg/mL													zone of inhibition at 14.8 µM [1]: 1.5 mm; zone of inhibition at 29.7 µM [2]: 3 mm; zone of inhibition at 29.7 µM [4]: 3 mm; zone of inhibition at 22.2 µM [5]: 2 mm; zone of inhibition at 14.8 µM [7]: 2 mm; zone of inhibition at 22.2 µM [10]: 2 mm
O=C(Sc1nnc(-c2ccccc2OCc2cn(-c3ccccc3)nn2)n1Cc1ccccc1)c1ccccc1	8.9 µg/mL	inactive	4 µg/mL	10 µg/mL	8.7 µg/mL	6.8 mm	5.5 mm	6 mm	6.7 mm	6.8 mm	7 mm							
O=C(CSc1nnc(-c2ccccc2OCc2cn(-c3ccccc3)nn2)n1-c1ccccc1)c1ccccc1	9.8 µg/mL	inactive	4.9 µg/mL	9.8 µg/mL	9.1 µg/mL	2 mm	2.1 mm	1.5 mm	3 mm	3 mm	3 mm							
O=C(CSc1nnc(-c2ccccc2OCc2cn(-c3ccc(Cl)cc3)nn2)n1Cc1ccccc1)c1ccccc1	9.7 µg/mL	inactive	5.2 µg/mL	10 µg/mL	9 µg/mL													zone of inhibition at 25.2 µM [18]: 8 mm; zone of inhibition at 16.8 µM [19]: 5.8 mm; zone of inhibition at 16.8 µM [20]: 6 mm; zone of inhibition at 25.2 µM [21]: 5.7 mm; zone of inhibition at 33.7 µM [22]: 8.2 mm; zone of inhibition at 33.7 µM [23]: 7 mm
O=C(CSc1nnc(-c2ccccc2OCc2cn(-c3ccc(Cl)cc3)nn2)n1Cc1ccccc1)c1ccc(Cl)cc1	8 µg/mL	inactive	4 µg/mL	8.5 µg/mL	8.2 µg/mL							2 mm	3 mm	2 mm	2 mm	3 mm	2 mm	
O=C(CSc1nnc(-c2ccccc2OCc2cn(-c3ccccc3)nn2)n1Cc1ccccc1)c1cccc(Cl)c1	8 µg/mL	inactive	4.1 µg/mL	> 40.8 µg/mL	7.5 µg/mL							1.5 mm	3 mm	2 mm	2 mm	3 mm	2 mm	
